Assay results as given in ChEMBL document CHEMBL3414514, “Synthesis and pharmacological evaluation of novel bisindole derivatives bearing oximes moiety: identification of novel proapoptotic agents” (Eur J Med Chem, 2015).

How the values were obtained:
A549 = test: Cytotoxicity against human A549 cells after 2 days by MTT assay; type: functional, cell-based; details: A549, 48 h
In short: (§1)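 Cells grown in medium with 10% heat-inactivated FBS at 37 C under 5% CO2. Compounds dissolved in medium with 1% DMSO; controls received 1% DMSO. After 2 days, MTT (10 mg/mL) added for 4 h, formazan dissolved in DMSO and absorbance read at 570/630 nm. Survival taken relative to negative control; IC50 by Bliss method (n = 5), at least three independent experiments.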

[1] = Cytotoxicity against human SKOV3 cells after 2 days by MTT assay; type: functional, cell-based; details: SK-OV-3, 48 h; in short: as §1
NCI-H460 = test: Cytotoxicity against human NCI-H460 cells after 2 days by MTT assay; type: functional, cell-based; details: NCI-H460, 48 h; in short: as §1
MGC-803 = test: Cytotoxicity against human MGC803 cells after 2 days by MTT assay; type: functional, cell-based; details: MGC-803, 48 h; in short: as §1
HepG2 = test: Cytotoxicity against human HepG2 cells after 2 days by MTT assay; type: functional, cell-based; details: HepG2, 48 h; in short: as §1
[2] = Cytotoxicity against human SPCA2 cells after 2 days by MTT assay; type: functional, cell-based; details: SPCA2, 48 h; in short: as §1
HUVEC = test: Cytotoxicity against human HUVEC cells after 2 days by MTT assay; type: cell-based; details: 48 h; in short: as §1
[3] = Cytotoxicity against human T24 cells after 2 days by MTT assay; type: functional, cell-based; details: T-24, 48 h; in short: as §1

Row | Compound | IC50 (A549) | IC50 [1] | IC50 (NCI-H460) | IC50 (MGC-803) | IC50 (HepG2) | IC50 [2] | IC50 (HUVEC) | IC50 [3]
1 | O/N=C1/C(c2c[nH]c3ccc(F)cc23)=Nc2ccc(F)cc21 | 11.9 µM | 9.89 µM | 12.8 µM | 12.3 µM | 9.31 µM | 13.7 µM | > 100 µM | 10.1 µM
2 | O/N=C1/C(c2c[nH]c3ccc(Br)cc23)=Nc2ccc(Br)cc21 | 16.2 µM | 19.2 µM | 18.9 µM | 13.2 µM | 14.3 µM | 11.6 µM | > 100 µM | 12.5 µM
3 | N#Cc1ccc2c(c1)/C(=N\O)C(c1c[nH]c3ccc(C#N)cc13)=N2 | 14.9 µM | 25.9 µM | 14.3 µM | 18.4 µM | 30.1 µM | 19.2 µM | > 100 µM | 28.4 µM
4 | N#Cc1ccc2c(c1)/C(=N\OCc1ccccc1)C(c1c[nH]c3ccc(C#N)cc13)=N2 | 14.2 µM | 16.6 µM | 14.5 µM | 15.5 µM | 25.1 µM | 19.3 µM | > 100 µM | 18.6 µM
5 | c1ccc(CO/N=C2/C(c3c[nH]c4ccccc34)=Nc3ccccc32)cc1 | 19.3 µM | 16.9 µM | 22 µM | 15.4 µM | 19.5 µM | 21.4 µM | > 100 µM | 12.2 µM
6 | Cc1cccc2c1N=C(c1c[nH]c3c(C)cccc13)/C2=N/OCc1cccc(Cl)c1 | 31.9 µM | 26.5 µM | 23.1 µM | 26.4 µM | 22.8 µM | 18.2 µM | > 100 µM | 17.6 µM
7 | COc1ccc2c(c1)/C(=N\OCc1ccc(F)cc1Cl)C(c1c[nH]c3ccc(OC)cc13)=N2 | 19.1 µM | 12.2 µM | 13 µM | 16.1 µM | 24.1 µM | 11.1 µM | > 100 µM | 12.4 µM
8 | FC(F)(F)c1ccc(CO/N=C2/C(c3c[nH]c4ccc(Br)cc34)=Nc3ccc(Br)cc32)cc1 | 8.45 µM | 10.2 µM | 11.2 µM | 11.1 µM | 11.1 µM | 12.4 µM | > 100 µM | 9.88 µM
9 | Fc1ccc(CO/N=C2/C(c3c[nH]c4ccccc34)=Nc3ccccc32)c(Cl)c1 | 21.4 µM | 37.6 µM | 21.9 µM | 18.5 µM | 25.4 µM | 19.5 µM | > 100 µM | 20 µM
10 | c1ccc2c(c1)N=C(c1c[nH]c3ccccc13)/C2=N/OCC1CC1 | 36.7 µM | 32.3 µM | 40.9 µM | 29.9 µM | 32.1 µM | 33.8 µM | > 100 µM | 35.4 µM
11 | Cc1cccc2c1N=C(c1c[nH]c3c(C)cccc13)/C2=N/OCc1cccc(F)c1 | 23.3 µM | 17.3 µM | 16.8 µM | 31.9 µM | 34.1 µM | 20.4 µM | > 100 µM | 21.2 µM
12 | Cc1cccc2c1/C(=N\O)C(c1c[nH]c3cccc(C)c13)=N2 | 44.9 µM | 27 µM | 24.2 µM | 25 µM | 21.3 µM | 42.2 µM | > 100 µM | 15 µM
13 | O/N=C1/C(c2c[nH]c3cc(F)ccc23)=Nc2cc(F)ccc21 | 21.3 µM | 16.4 µM | 22.2 µM | 22.1 µM | 13.8 µM | 10 µM | > 100 µM | 11.7 µM
14 | Nc1ccc2c(c1)/C(=N\O)C(c1c[nH]c3ccc(N)cc13)=N2 | 14.8 µM | 17.5 µM | 20.2 µM | 13.2 µM | 18.5 µM | 16.7 µM | > 100 µM | 9.38 µM
15 | Fc1ccc2c(c1)N=C(c1c[nH]c3cc(F)ccc13)/C2=N/OCc1ccccc1 | 15.7 µM | 15.6 µM | 19.4 µM | 21.9 µM | 24.1 µM | 20.2 µM | > 100 µM | 13.3 µM
16 | CCCCO/N=C1/C(c2c[nH]c3ccccc23)=Nc2ccccc21 | 37 µM | 46 µM | 42.2 µM | 23.3 µM | 33.6 µM | 29.2 µM | > 100 µM | 35.2 µM
17 | COC(=O)c1ccc2c(c1)/C(=N\O)C(c1c[nH]c3ccc(C(=O)OC)cc13)=N2 | 20.5 µM | 15.6 µM | 14 µM | 22.4 µM | 15.3 µM | 14.9 µM | > 100 µM | 11.5 µM

Row | Compound | IC50 (A549) | IC50 [1] | IC50 (NCI-H460) | IC50 (MGC-803) | IC50 (HepG2) | IC50 [2] | IC50 (HUVEC) | IC50 [3]
18 | Fc1ccc2c(c1)/C(=N\OCc1ccccc1)C(c1c[nH]c3ccc(F)cc13)=N2 | 10.5 µM | 12.3 µM | 12 µM | 21.3 µM | 17.3 µM | 13.3 µM | > 100 µM | 12.5 µM
19 | CC(=O)Nc1ccc2c(c1)/C(=N\O)C(c1c[nH]c3ccc(NC(C)=O)cc13)=N2 | 21.9 µM | 21.2 µM | 30.2 µM | 17.9 µM | 28.2 µM | 27.8 µM | > 100 µM | 16.8 µM
20 | Cc1ccc(CO/N=C2/C(c3c[nH]c4ccc(F)cc34)=Nc3ccc(F)cc32)cc1 | 13.6 µM | 11.3 µM | 12 µM | 20.8 µM | 19.6 µM | 11 µM | > 100 µM | 20 µM
21 | Cc1ccc(CO/N=C2/C(c3c[nH]c4ccccc34)=Nc3ccccc32)cc1 | 22.4 µM | 32.4 µM | 29.8 µM | 22.8 µM | 19.1 µM | 25.4 µM | > 100 µM | 23.5 µM
22 | Clc1cccc(CO/N=C2/C(c3c[nH]c4ccc(Br)cc34)=Nc3ccc(Br)cc32)c1 | 12.9 µM | 14.1 µM | 14.6 µM | 7.6 µM | 13.3 µM | 13.5 µM | > 100 µM | 9.34 µM
23 | FC(F)(F)c1ccc(CO/N=C2/C(c3c[nH]c4ccccc34)=Nc3ccccc32)cc1 | 21.9 µM | 24.2 µM | 24.1 µM | 30.6 µM | 22.3 µM | 21.2 µM | > 100 µM | 18.9 µM
24 | O=[N+]([O-])c1ccc2c(c1)/C(=N\O)C(c1c[nH]c3ccc([N+](=O)[O-])cc13)=N2 | 10.4 µM | 10.7 µM | 11.5 µM | 10.8 µM | 8.25 µM | 11.2 µM | > 100 µM | 13.2 µM
25 | Cc1cccc2c1N=C(c1c[nH]c3c(C)cccc13)/C2=N/O | 17.5 µM | 48 µM | 31.4 µM | 16.9 µM | 15.6 µM | 24.3 µM | > 100 µM | 23.5 µM
26 | Cc1ccc2c(c1)/C(=N\O)C(c1c[nH]c3ccc(C)cc13)=N2 | 11.2 µM | 11.1 µM | 18.3 µM | 9.47 µM | 10.7 µM | 19.6 µM | > 100 µM | 8.78 µM
27 | Fc1ccc(CO/N=C2/C(c3c[nH]c4ccccc34)=Nc3ccccc32)cc1 | 27 µM | 29 µM | 20.7 µM | 33 µM | 35.5 µM | 25.9 µM | > 100 µM | 23.1 µM
28 | O/N=C1/C(c2c[nH]c3ccccc23)=Nc2ccccc21 | 21.8 µM | 15.9 µM | 22.5 µM | 20.6 µM | 20.4 µM | 20.4 µM | > 100 µM | 27.4 µM
29 | C=CCO/N=C1/C(c2c[nH]c3ccccc23)=Nc2ccccc21 | 30.9 µM | 26.7 µM | 24.5 µM | 24.3 µM | 31.3 µM | 26.9 µM | > 100 µM | 32.1 µM
30 | Cc1ccc(CO/N=C2/C(c3c[nH]c4ccc(Br)cc34)=Nc3ccc(Br)cc32)cc1 | 13.3 µM | 7.22 µM | 10.6 µM | 31.2 µM | 20.4 µM | 15.1 µM | > 100 µM | 21.4 µM
31 | COC(=O)c1ccc2c(c1)N=C(c1c[nH]c3cc(C(=O)OC)ccc13)/C2=N/O | 25.9 µM | 26.8 µM | 20.8 µM | 29.8 µM | 20.8 µM | 27.2 µM | > 100 µM | 14.3 µM
32 | O=c1[nH]cc(F)c(=O)[nH]1 [FLUOROURACIL] | 38.2 µM | 27.3 µM | 46.1 µM | – | 32 µM | 44.1 µM | – | 40.6 µM
33 | N#Cc1cccc2c1/C(=N\O)C(c1c[nH]c3cccc(C#N)c13)=N2 | 33.6 µM | 30.6 µM | 18.8 µM | 35.4 µM | 40.5 µM | 30.9 µM | > 100 µM | 19.4 µM
34 | O/N=C1/C(c2c[nH]c3ccc(OCc4ccccc4)cc23)=Nc2ccc(OCc3ccccc3)cc21 | 19.5 µM | 17.6 µM | 16.6 µM | 14.5 µM | 19 µM | 12 µM | > 100 µM | 11.8 µM
